# Results as given in ChEMBL document CHEMBL1140705, “Synthesis and evaluation of N-methyl and S-methyl 11C-labeled 6-methylthio-2-(4'-N,N-dimethylamino)phenylimidazo[1,2-a]pyridines as radioligands for imaging beta-amyloid plaques in Alzheimer's disease” (J Med Chem, 2008).
# pKi: −log10 of the molar value.
# How the values were obtained:
# [1] = biological target: Amyloid-beta precursor protein (Homo sapiens, UniProt P05067); assay: Binding affinity to beta amyloid plaque in human Alzheimer's disease brain tissue; assay type: tissue-based
# Chain of Amyloid-beta precursor protein (P05067 whole entry): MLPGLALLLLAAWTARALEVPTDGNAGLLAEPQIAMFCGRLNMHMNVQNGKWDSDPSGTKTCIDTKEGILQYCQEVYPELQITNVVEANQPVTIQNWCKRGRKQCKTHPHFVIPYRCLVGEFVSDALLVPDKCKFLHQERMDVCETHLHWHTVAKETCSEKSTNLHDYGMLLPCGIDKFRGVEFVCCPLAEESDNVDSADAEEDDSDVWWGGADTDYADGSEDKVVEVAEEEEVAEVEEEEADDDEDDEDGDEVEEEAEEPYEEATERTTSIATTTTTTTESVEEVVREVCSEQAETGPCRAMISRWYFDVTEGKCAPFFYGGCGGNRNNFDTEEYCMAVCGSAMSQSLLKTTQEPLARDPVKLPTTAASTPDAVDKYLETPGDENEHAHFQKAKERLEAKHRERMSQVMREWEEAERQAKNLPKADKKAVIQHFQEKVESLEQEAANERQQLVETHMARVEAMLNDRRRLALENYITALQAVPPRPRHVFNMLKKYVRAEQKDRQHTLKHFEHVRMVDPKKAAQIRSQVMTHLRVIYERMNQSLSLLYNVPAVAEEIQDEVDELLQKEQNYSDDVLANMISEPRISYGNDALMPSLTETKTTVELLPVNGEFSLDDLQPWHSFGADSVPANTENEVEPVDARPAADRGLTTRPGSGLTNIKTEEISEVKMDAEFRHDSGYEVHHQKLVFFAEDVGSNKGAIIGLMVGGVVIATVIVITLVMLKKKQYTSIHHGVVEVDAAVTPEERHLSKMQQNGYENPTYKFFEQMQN
# Procedure, shortened: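 Competition binding in human AD brain homogenate (1:500 in PBS) against [3H]PIB (0.4 nM), displacer 10^-10 to 10^-5 M from DMSO dilutions, total volume 1.0 mL PBS, 2 h at 37 °C; filtration on polyethyleneimine-treated GF/B, PBS washes, scintillation counting. One-site competition fit; Ki by Cheng-Prusoff using KD from homologous displacement Scatchard analysis.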
# [2] = Lipophilicity, log D at pH 7.4; assay type: physicochemical; settings: buffer
# Procedure, shortened: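 Shake-flask partition: 3-5 mg ligand in 0.1 M PBS pH 7.4 (6.0 mL) with n-octanol (1.0 mL), vortexed, shaken, held 10 min at room temperature, centrifuged 5000g. Both phases quantified by reverse-phase HPLC; P taken as organic/aqueous concentration ratio; n = 3.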
# Rattus norvegicus [3] = assay: Ratio of brain radioactivity at maximal uptake to that at 60 min in iv dosed rat after 60 mins; settings: in vivo, 1 h
# Cerebellum [4] = assay: Biodistribution in rat cerebellum at 0.9 to 1.9 Ci/umol, penile iv after 2.83 mins; assay type: ADME, organism-based; settings: in vivo, 170 s
# Procedure, shortened: (§1)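 No-carrier-added [11C] tracer (0.82-3.6 mCi) given by penile vein to rats, killed at 2.33, 2.83 or 30 min. Brain tissue extracted and homogenized in acetonitrile/water with carrier, plasma treated likewise, urine analysed directly, all by reverse-phase radio-HPLC. Radioactivity normalized to injected dose and body weight as % SUV, split into parent and three radiometabolites.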
# Cerebrum [5] = assay: Biodistribution in rat cerebrum at 0.9 to 1.9 Ci/umol, penile iv after 2.83 mins; assay type: ADME, organism-based; settings: in vivo, 170 s; procedure, shortened: as §1
# Plasma [6] = assay: Biodistribution in rat plasma at 0.9 to 1.9 Ci/umol, penile iv after 2.83 mins; assay type: ADME, organism-based; settings: in vivo, 170 s; procedure, shortened: as §1
# Plasma [7] = assay: Biodistribution in rat plasma at 0.9 to 1.9 Ci/umol, penile iv after 30 mins; assay type: ADME, organism-based; settings: in vivo, 0.5 h; procedure, shortened: as §1
# [8] = Stability in monkey whole blood after 90 mins; assay type: ADME, tissue-based, Macaca mulatta; settings: rhesus monkey, read-out: Stability
# Procedure, shortened: (§2)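 No-carrier-added [11C] tracer (25.0 µCi monkey, 46.5 µCi rat) in 1 mL whole blood, shaken at 37 °C. Aliquots taken at 60 and 90 min into acetonitrile spiked with carrier, centrifuged, and supernatant radio-HPLC gives percent unchanged. Pellet counting gives extraction recovery.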
# Cerebrum [9] = assay: Biodistribution in rat cerebrum at 0.9 to 1.9 Ci/umol, penile iv after 30 mins; assay type: ADME, organism-based; settings: in vivo, 0.5 h; procedure, shortened: as §1
# Plasma [10] = assay: Biodistribution in rat plasma at 22.94 umol/kg bolus injection after 10 mins; assay type: ADME, organism-based; settings: in vivo
# Procedure, shortened: (§3)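 Carrier-added [11C] tracer (carrier 22.94 µmol/kg) injected as bolus into one rat, tissues and plasma taken at 10 min. Samples extracted into acetonitrile and analysed by radio-HPLC. Results given as % SUV, partitioned into parent and radiometabolites A-C.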
# Rattus norvegicus [11] = assay: Biodistribution in rat urine at 0.9 to 1.9 Ci/umol, penile iv after 2.83 mins; assay type: ADME, organism-based; settings: in vivo, 170 s; procedure, shortened: as §1
# Plasma [12] = assay: Drug level in monkey plasma at 1.35 Ci/umol after 30 mins; assay type: ADME, cell-free, Macaca mulatta; settings: rhesus monkey, 0.5 h
# Procedure, shortened: (§4)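 Two monkey experiments with no-carrier-added [11C] tracer given iv. Anticoagulated venous blood drawn at 10 and 30 min, plasma analysed by radio-HPLC. Parent fraction reported as percent of plasma radioactivity and as % SUV.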
# Cerebellum [13] = assay: Biodistribution in rat cerebellum at 0.9 to 1.9 Ci/umol, penile iv after 30 mins; assay type: ADME, organism-based; settings: in vivo, 0.5 h; procedure, shortened: as §1
# Cerebellum [14] = assay: Biodistribution in rat cerebellum at 22.94 umol/kg bolus injection after 10 mins; assay type: ADME, organism-based; settings: in vivo; procedure, shortened: as §3
# Plasma [15] = assay: Biodistribution in rat plasma at 0.9 to 1.9 Ci/umol, penile iv after 2.33 mins; assay type: ADME, organism-based; settings: in vivo, 140 s; procedure, shortened: as §1
# [16] = Stability in rat brain after 60 mins; assay type: ADME, tissue-based; settings: read-out: Stability
# Procedure, shortened: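 Rat brain (1.75 g) homogenized in saline on ice and incubated with formulated [11C] tracer (186 µCi) at 37 °C with shaking. Aliquots quenched into carrier-spiked acetonitrile, centrifuged, and supernatant analysed by radio-HPLC for percent unchanged.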
# Cerebrum [17] = assay: Biodistribution in rat cerebrum at 22.94 umol/kg bolus injection after 10 mins; assay type: ADME, organism-based; settings: in vivo; procedure, shortened: as §3
# [18] = Stability in monkey whole blood after 30 mins; assay type: ADME, tissue-based, Macaca mulatta; settings: rhesus monkey, read-out: Stability
# [19] = Biodistribution in rat cerebrum at 0.9 to 1.9 Ci/umol, penile iv after 2.33 mins; settings: in vivo, 140 s
# Mus musculus = assay: Ratio of brain radioactivity at maximal uptake to that at 60 min in iv dosed mouse after 60 mins; settings: in vivo, 1 h
# Plasma [20] = assay: Drug level in monkey plasma at 1.35 Ci/umol after 10 mins; assay type: ADME, cell-free, Macaca mulatta; settings: rhesus monkey; procedure, shortened: as §4
# [21] = Stability in rat whole blood after 60 mins; assay type: ADME, tissue-based; settings: read-out: Stability; procedure, shortened: as §2
# [22] = Radiochemical stability after 3 hrs at pH 7.5; assay type: physicochemical; settings: pH 7.5, 3 h
# Procedure, shortened: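 Purity of formulated tracer (saline with ethanol and polysorbate 80, pH ~7.5) followed over 3 h by radio-HPLC on a C18 column, MeOH/H2O/Et3N 70:30:0.1.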
# [23] = biological target: 5-hydroxytryptamine receptor 1D (Homo sapiens) (UniProt P28221); assay: Displacement of […] from 5HT1D receptor at 10 uM
# [24] = biological target: D(2) dopamine receptor (Homo sapiens) (UniProt P14416); assay: Displacement of […] from dopamine D2 receptor at 10 uM
# [25] = biological target: 5-hydroxytryptamine receptor 6 (Homo sapiens) (UniProt P50406); assay: Displacement of […] from 5HT6 receptor at 10 uM
# Chain of 5-hydroxytryptamine receptor 6 (Homo sapiens) (P50406 whole entry): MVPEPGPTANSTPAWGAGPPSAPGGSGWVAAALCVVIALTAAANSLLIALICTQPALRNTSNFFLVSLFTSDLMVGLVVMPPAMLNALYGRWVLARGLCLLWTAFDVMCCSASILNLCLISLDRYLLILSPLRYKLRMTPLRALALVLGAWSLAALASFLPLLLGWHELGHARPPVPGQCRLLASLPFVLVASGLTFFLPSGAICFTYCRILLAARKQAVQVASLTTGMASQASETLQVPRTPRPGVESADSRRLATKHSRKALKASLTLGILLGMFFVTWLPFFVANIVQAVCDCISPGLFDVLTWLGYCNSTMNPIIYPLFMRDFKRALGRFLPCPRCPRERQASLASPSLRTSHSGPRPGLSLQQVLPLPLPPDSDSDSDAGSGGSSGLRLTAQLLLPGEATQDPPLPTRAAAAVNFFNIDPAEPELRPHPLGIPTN
# [26] = biological target: 5-hydroxytryptamine receptor 3A (Homo sapiens) (UniProt P46098); assay: Displacement of […] from 5HT3 receptor at 10 uM
# Chain of 5-hydroxytryptamine receptor 3A (Homo sapiens) (P46098 whole entry): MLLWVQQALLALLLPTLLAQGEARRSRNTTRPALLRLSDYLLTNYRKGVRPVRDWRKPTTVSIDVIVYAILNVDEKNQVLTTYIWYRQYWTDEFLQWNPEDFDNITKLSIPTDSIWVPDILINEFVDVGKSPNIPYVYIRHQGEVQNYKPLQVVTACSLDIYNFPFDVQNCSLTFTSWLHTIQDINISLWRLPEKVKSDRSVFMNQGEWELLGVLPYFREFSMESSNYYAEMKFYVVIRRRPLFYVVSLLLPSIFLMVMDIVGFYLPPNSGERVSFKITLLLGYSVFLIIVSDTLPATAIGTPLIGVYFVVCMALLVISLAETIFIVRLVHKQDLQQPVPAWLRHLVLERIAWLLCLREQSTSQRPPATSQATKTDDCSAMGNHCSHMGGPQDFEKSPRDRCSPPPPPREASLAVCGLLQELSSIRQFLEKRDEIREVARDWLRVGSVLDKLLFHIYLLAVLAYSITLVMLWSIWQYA
# [27] = biological target: D(1A) dopamine receptor (Homo sapiens) (UniProt P21728); assay: Displacement of […] from dopamine D1 receptor at 10 uM
# [28] = biological target: 5-hydroxytryptamine receptor 7 (Homo sapiens) (UniProt P34969); assay: Displacement of […] from 5HT7 receptor at 10 uM
# [29] = biological target: D(3) dopamine receptor (Homo sapiens) (UniProt P35462); assay: Displacement of […] from dopamine D3 receptor at 10 uM
# Chain of D(3) dopamine receptor (Homo sapiens) (P35462 whole entry): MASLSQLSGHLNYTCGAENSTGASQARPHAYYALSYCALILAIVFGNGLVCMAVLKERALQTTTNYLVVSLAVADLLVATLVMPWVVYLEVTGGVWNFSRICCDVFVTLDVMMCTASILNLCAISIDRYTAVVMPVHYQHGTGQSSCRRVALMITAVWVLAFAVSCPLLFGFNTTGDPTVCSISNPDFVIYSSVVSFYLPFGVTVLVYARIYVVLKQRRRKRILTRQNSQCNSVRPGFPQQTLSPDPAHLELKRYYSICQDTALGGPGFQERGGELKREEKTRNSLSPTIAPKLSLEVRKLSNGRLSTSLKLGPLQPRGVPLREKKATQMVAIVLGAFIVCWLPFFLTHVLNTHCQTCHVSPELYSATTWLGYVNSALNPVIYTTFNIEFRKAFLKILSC
# [30] = biological target: Alpha-1B adrenergic receptor (Homo sapiens) (UniProt P35368); assay: Displacement of […] from adrenergic alpha-1b receptor at 10 uM
# Chain of Alpha-1B adrenergic receptor (Homo sapiens) (P35368 whole entry): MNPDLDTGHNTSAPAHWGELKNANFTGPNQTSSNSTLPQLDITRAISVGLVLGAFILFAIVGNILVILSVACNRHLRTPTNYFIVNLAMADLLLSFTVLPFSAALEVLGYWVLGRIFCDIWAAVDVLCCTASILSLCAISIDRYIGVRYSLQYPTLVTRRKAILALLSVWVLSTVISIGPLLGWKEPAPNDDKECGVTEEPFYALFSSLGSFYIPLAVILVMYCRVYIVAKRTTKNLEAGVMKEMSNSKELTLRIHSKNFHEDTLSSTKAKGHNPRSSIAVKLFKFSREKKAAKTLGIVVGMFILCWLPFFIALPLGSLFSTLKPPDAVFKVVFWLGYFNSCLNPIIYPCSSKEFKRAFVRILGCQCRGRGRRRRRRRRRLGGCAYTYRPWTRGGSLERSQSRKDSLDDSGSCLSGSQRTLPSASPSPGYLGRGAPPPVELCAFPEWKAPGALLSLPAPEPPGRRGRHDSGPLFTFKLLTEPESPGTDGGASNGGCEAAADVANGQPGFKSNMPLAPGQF
# [31] = biological target: 5-hydroxytryptamine receptor 2B (Homo sapiens) (UniProt P41595); assay: Displacement of […] from 5HT2B receptor at 10 uM
# [32] = biological target: Alpha-2A adrenergic receptor (Homo sapiens) (UniProt P08913); assay: Displacement of […] from adrenergic alpha-2a receptor at 10 uM
# Chain of Alpha-2A adrenergic receptor (Homo sapiens) (P08913 whole entry): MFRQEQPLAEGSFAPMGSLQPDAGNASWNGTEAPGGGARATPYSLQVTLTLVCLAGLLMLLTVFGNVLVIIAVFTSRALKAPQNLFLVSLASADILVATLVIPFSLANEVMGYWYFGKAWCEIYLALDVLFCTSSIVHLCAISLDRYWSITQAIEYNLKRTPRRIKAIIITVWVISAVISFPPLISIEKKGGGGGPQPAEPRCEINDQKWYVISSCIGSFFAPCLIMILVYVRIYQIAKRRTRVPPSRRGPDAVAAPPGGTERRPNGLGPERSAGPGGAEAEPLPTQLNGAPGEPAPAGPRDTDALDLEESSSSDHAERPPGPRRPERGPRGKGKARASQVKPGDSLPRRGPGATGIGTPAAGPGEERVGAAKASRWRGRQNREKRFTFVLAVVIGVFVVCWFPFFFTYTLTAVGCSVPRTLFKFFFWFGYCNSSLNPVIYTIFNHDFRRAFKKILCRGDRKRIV
# [33] = biological target: Beta-2 adrenergic receptor (Homo sapiens) (UniProt P07550); assay: Displacement of […] from adrenergic beta 2 receptor at 10 uM
# Chain of Beta-2 adrenergic receptor (Homo sapiens) (P07550 whole entry, looked up): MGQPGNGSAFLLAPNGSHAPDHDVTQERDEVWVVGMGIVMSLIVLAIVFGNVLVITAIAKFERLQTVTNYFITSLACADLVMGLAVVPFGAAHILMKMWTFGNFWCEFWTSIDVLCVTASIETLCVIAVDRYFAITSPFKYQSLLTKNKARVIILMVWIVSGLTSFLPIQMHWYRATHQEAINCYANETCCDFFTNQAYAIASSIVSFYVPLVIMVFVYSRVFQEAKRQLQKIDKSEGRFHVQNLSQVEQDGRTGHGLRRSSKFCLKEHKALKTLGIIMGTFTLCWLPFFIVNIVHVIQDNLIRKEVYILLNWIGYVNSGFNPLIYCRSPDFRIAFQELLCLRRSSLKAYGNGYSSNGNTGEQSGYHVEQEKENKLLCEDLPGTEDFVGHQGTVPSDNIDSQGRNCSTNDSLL
# [34] = biological target: D(4) dopamine receptor (Homo sapiens) (UniProt P21917); assay: Displacement of […] from dopamine D4 receptor at 10 uM
# Chain of D(4) dopamine receptor (Homo sapiens) (P21917 whole entry): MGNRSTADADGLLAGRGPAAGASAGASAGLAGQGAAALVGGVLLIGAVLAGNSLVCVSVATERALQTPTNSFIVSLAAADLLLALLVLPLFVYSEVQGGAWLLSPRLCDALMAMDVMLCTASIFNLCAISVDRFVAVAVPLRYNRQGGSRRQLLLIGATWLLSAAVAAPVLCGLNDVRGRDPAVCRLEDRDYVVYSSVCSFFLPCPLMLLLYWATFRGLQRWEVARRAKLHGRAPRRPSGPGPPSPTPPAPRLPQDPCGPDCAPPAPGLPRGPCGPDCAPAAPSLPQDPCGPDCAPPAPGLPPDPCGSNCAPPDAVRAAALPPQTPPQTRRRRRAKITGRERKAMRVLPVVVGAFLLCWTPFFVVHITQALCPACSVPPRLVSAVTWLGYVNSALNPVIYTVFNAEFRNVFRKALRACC
# [35] = biological target: Histamine H1 receptor (Homo sapiens) (UniProt P35367); assay: Displacement of […] from histamine H1 receptor at 10 uM
# Chain of Histamine H1 receptor (Homo sapiens) (P35367 whole entry): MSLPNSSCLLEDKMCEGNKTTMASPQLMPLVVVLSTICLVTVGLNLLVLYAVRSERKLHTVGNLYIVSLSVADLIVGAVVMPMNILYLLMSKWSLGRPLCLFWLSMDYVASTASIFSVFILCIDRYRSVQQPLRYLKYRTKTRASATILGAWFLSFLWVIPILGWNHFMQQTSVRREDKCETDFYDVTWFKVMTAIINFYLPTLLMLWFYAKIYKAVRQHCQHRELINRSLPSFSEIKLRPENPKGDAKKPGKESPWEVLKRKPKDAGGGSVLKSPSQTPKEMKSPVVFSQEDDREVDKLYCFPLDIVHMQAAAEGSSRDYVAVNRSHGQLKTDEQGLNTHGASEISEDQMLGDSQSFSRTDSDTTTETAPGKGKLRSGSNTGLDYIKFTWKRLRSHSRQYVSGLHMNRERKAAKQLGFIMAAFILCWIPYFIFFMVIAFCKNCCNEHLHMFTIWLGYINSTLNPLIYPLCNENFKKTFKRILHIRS
# [36] = biological target: Mu-type opioid receptor (Homo sapiens) (UniProt P35372); assay: Displacement of radioligand from mu opioid receptor at 10 uM
# [37] = biological target: 5-hydroxytryptamine receptor 1E (Homo sapiens) (UniProt P28566); assay: Displacement of […] from 5HT1E receptor at 10 uM
# [38] = biological target: 5-hydroxytryptamine receptor 1A (Homo sapiens) (UniProt P08908); assay: Displacement of […] from 5HT1A receptor at 10 uM
# [39] = biological target: 5-hydroxytryptamine receptor 5A (Homo sapiens) (UniProt P47898); assay: Displacement of […] from 5HT5A receptor at 10 uM
# [40] = biological target: 5-hydroxytryptamine receptor 2A (Homo sapiens) (UniProt P28223); assay: Displacement of […] from 5HT2A receptor at 10 uM
# [41] = biological target: 5-hydroxytryptamine receptor 2C (Homo sapiens) (UniProt P28335); assay: Displacement of […] from 5HT2C receptor at 10 uM
# [42] = biological target: Alpha-1A adrenergic receptor (Homo sapiens) (UniProt P35348); assay: Displacement of […] from adrenergic Alpha-1A receptor at 10 uM
# Chain of Alpha-1A adrenergic receptor (Homo sapiens) (P35348 whole entry): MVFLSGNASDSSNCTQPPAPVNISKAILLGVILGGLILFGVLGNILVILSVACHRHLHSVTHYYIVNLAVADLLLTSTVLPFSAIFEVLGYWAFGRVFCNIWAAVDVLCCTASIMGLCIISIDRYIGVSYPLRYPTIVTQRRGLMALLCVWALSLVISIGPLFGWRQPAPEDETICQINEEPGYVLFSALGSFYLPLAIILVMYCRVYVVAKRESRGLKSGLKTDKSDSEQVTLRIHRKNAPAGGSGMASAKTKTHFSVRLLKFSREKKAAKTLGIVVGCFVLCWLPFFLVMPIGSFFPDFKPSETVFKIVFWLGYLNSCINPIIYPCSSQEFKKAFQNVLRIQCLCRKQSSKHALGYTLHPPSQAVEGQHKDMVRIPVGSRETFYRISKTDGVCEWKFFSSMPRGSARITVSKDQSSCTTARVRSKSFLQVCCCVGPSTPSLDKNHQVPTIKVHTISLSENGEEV
# [43] = biological target: 5-hydroxytryptamine receptor 1B (Homo sapiens) (UniProt P28222); assay: Displacement of […] from 5HT1B receptor at 10 uM
# [44] = biological target: D(1B) dopamine receptor (Homo sapiens) (UniProt P21918); assay: Displacement of […] from dopamine D5 receptor at 10 uM
compound,measurement,setting,value
COC(=O)CCSc1ccc2nc(-c3ccc(N(C)C)cc3)cn2c1,pKi,[1],6.69
same,logD,[2],3.6
CN(C)c1ccc(-c2cn3cc(I)ccc3n2)cc1,logD,[2],3.58
CSc1ccc2nc(-c3ccc(N(C)[11CH3])cc3)cn2c1,Ratio,Rattus norvegicus [3],6.1
CNc1ccc(-c2cn3cc(SC)ccc3n2)cc1,pKi,[1],7.10
same,logD,[2],3.6
CN(C)c1ccc(-c2cn3cc(S[11CH3])ccc3n2)cc1,Drug uptake,Cerebellum [4],31.9%
same,Drug uptake,Cerebrum [5],30.2%
same,Drug uptake,Plasma [6],9.15%
same,Drug uptake,Plasma [7],0.2%
same,remaining at 1.5 h,[8],94.5%
same,Drug uptake,Cerebrum [9],13%
same,Drug uptake,Plasma [10],55.3%
same,Drug uptake,Rattus norvegicus [11],25.7%
same,Activity,Plasma [12],3.5%
same,Drug uptake,Cerebellum [13],18.6%
same,Drug uptake,Cerebellum [14],83.1%
same,Ratio,Rattus norvegicus [3],18.7
same,Drug uptake,Plasma [15],9.57%
same,remaining at 1 h,[16],93.6%
same,Drug uptake,Cerebrum [17],80.9%
same,remaining at 0.5 h,[18],96.2%
same,Drug uptake,[19],41.9%
same,Ratio,Mus musculus,11.1
same,Activity,Plasma [20],12.4%
same,remaining at 1 h,[21],91%
same,Stability,[22],Stable
CSc1ccc2nc(-c3ccc(N)cc3)cn2c1,pKi,[1],6.42
same,logD,[2],2.6
CSc1ccc2nc(-c3ccc(N(C)C)cc3)cn2c1,Activity,[23],< 50%
same,Activity,[24],< 50%
same,Activity,[25],< 50%
same,Activity,[26],< 50%
same,Activity,[27],< 50%
same,Activity,[28],< 50%
same,Activity,[29],< 50%
same,Activity,[30],< 50%
same,Activity,[31],< 50%
same,Activity,[32],< 50%
same,Activity,[33],< 50%
same,Activity,[34],< 50%
same,Activity,[35],< 50%
same,inhibition,[36],< 50%
same,Activity,[37],< 50%
same,Activity,[38],< 50%
same,Activity,[39],< 50%
same,logD,[2],4.1
same,Activity,[40],< 50%
same,Activity,[41],< 50%
same,Activity,[42],< 50%
same,Activity,[43],< 50%
same,Activity,[44],< 50%
